Measurements published in ChEMBL document CHEMBL4152296, “Synthesis, biological evaluation and molecular modeling of novel azaspiro dihydrotriazines as influenza virus inhibitors targeting the host factor dihydrofolate reductase (DHFR)” (Eur J Med Chem, 2018).
The source made the active and inactive calls. No cut-off for these calls is given here.

Key:
Influenza B virus = experiment: Antiviral activity against Influenza B virus B/Ned/537/05 infected in MDCK cells assessed as protection against virus-induced reduction in cell viability after 3 to 6 days by MTS assay; format: functional, organism-based; conditions: B/Ned/537/05, MDCK
Summary of the method: (§1)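 MDCK cells seeded at 9000/well and infected one day later (semiconfluent) with 100 CCID50 virus. Medium was FCS-free Ultra MDCK with 2 μg/mL TPCK-trypsin. Serial five-fold compound dilutions (top 100 μM) were added with the virus, followed by 3–6 days at 35 °C. MTS read-out gave % protection versus virus and mock controls. EC50 was interpolated from semi-log curves; mean of two or three experiments.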

Influenza A virus = experiment: Antiviral activity against Influenza A virus (A/Puerto Rico/8/34(H1N1)) infected in MDCK cells assessed as protection against virus-induced reduction in cell viability after 3 to 6 days by MTS assay; format: functional, organism-based; conditions: A/Puerto Rico/8/1934(H1N1); summary of the method: as §1
[1] = Cytotoxicity against MDCK cells assessed as alterations in normal cell morphology measured after 3 to 6 days by microscopic analysis; format: cell-based, Canis lupus familiaris; conditions: dog
Summary of the method: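 Uninfected MDCK cultures in FCS-free Ultra MDCK medium with trypsin received five-fold compound dilutions (up to […]) for 3–6 days at 35 °C. Microscopy scored morphology, and MCC was taken as the lowest concentration causing minimal rounding, shrinking or lysis.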

MDCK = experiment: Cytotoxicity against MDCK cells assessed as reduction in cell viability measured after 3 to 6 days by MTS assay; format: cell-based, Canis lupus familiaris; conditions: dog
Summary of the method: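 Mock-infected MDCK plates were run in parallel (FCS-free Ultra MDCK medium with TPCK-trypsin) with serial five-fold dilutions up to […], 35 °C for 3–6 days. CC50 was interpolated from semi-log dose-response curves; mean of two or three experiments.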

[2] = Cytotoxicity against human HeLa cells assessed as alterations in normal cell morphology measured after 3 to 6 days by microscopic analysis; format: cell-based
Summary of the method: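 Mock-infected HeLa cultures in 2% FCS medium received serial five-fold dilutions […] for 3–6 days at 37 °C. MCC was the lowest concentration giving microscopically visible minimal change in cell morphology (rounding, shrinking, lysis).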

Punta Toro virus = experiment: Antiviral activity against Punta Toro virus infected in African green monkey Vero cells assessed as inhibition of virus-induced cytopathic effect after 3 to 6 days by MTS assay; format: functional, organism-based
Human respirovirus 3 = experiment: Antiviral activity against Parainfluenza virus 3 infected in African green monkey Vero cells assessed as inhibition of virus-induced cytopathic effect after 3 to 6 days by MTS assay; format: functional, organism-based
Sindbis virus = experiment: Antiviral activity against Sindbis virus infected in African green monkey Vero cells assessed as inhibition of virus-induced cytopathic effect after 3 to 6 days by MTS assay; format: functional, organism-based
Coxsackievirus B4 = experiment: Antiviral activity against Coxsackie B4 virus infected in human HeLa cells assessed as inhibition of virus-induced cytopathic effect after 3 to 6 days by MTS assay; format: functional, organism-based
[3] = test system: Human immunodeficiency virus; experiment: Antiviral activity against HIV; format: functional, organism-based
Yellow fever virus = experiment: Antiviral activity against Yellow fever virus infected in African green monkey Vero cells assessed as inhibition of virus-induced cytopathic effect after 3 to 6 days by MTS assay; format: functional, organism-based
Human coronavirus 229E = experiment: Antiviral activity against Human coronavirus 229E infected in human HEL299 cells assessed as inhibition of virus-induced cytopathic effect after 3 to 6 days by MTS assay; format: functional, organism-based
Human adenovirus 2 = experiment: Antiviral activity against Human adenovirus type 2 infected in human HEL299 cells assessed as inhibition of virus-induced cytopathic effect after 3 to 6 days by MTS assay; format: functional, organism-based
Vaccinia virus = experiment: Antiviral activity against Vaccinia virus infected in human HEL299 cells assessed as inhibition of virus-induced cytopathic effect after 3 to 6 days by MTS assay; format: functional, organism-based; conditions: Orthopoxvirus vaccinia
[4] = test system: Respiratory syncytial virus; experiment: Antiviral activity against Respiratory syncytial virus Long infected in human HeLa cells assessed as inhibition of virus-induced cytopathic effect after 3 to 6 days by MTS based microscopy; format: functional, organism-based
[5] = test system: Mammalian orthoreovirus 1; experiment: Antiviral activity against Reovirus-1 infected in African green monkey Vero cells assessed as inhibition of virus-induced cytopathic effect after 3 to 6 days by MTS assay; format: functional, organism-based
Human alphaherpesvirus 2 = experiment: Antiviral activity against Herpes simplex virus type 2 infected in human HEL299 cells assessed as inhibition of virus-induced cytopathic effect after 3 to 6 days by MTS assay; format: functional, organism-based
[6] = test system: Vesicular stomatitis virus; experiment: Antiviral activity against Vesicular stomatitis virus infected in human HEL299 cells assessed as inhibition of virus-induced cytopathic effect after 3 to 6 days by MTS assay; format: functional, organism-based
Human alphaherpesvirus 1 = experiment: Antiviral activity against Herpes simplex virus type 1 infected in human HEL299 cells assessed as inhibition of virus-induced cytopathic effect after 3 to 6 days by MTS assay; format: functional, organism-based
Vero = experiment: Cytotoxicity against African green monkey Vero cells assessed as reduction in cell viability measured after 3 to 6 days by MTS assay; format: cell-based; conditions: chlorocebus sabaeus

| SMILES | EC50 (Influenza B virus) [µM] | EC50 (Influenza A virus) [µM] | MCC [1] [µM] | CC50 (MDCK) [µM] | MCC [2] [µM] | Activity (Punta Toro virus) | Activity (Human respirovirus 3) | Activity (Sindbis virus) | Activity (Coxsackievirus B4) | Activity [3] | Activity (Yellow fever virus) | Activity (Human coronavirus 229E) | Activity (Human adenovirus 2) | Activity (Vaccinia virus) | EC50 [4] [µM] | Activity [5] | Activity (Human alphaherpesvirus 2) | Activity [6] | Activity (Human alphaherpesvirus 1) | Activity (Vero) |
| --- | --- | --- | --- | --- | --- | --- | --- | --- | --- | --- | --- | --- | --- | --- | --- | --- | --- | --- | --- | --- |
| NC12CC3CC(CC(C3)C1)C2 [AMANTADINE] | > 500 | 26 | > 500 | > 500 | – | – | – | – | – | – | – | – | – | – | – | – | – | – | – | – |
| NC(=O)c1ncn([C@@H]2O[C@H](CO)[C@@H](O)[C@H]2O)n1 [RIBAVIRIN] | 3.2 | 11 | ≥ 20 | – | > 250 | – | – | – | – | – | – | – | – | – | – | – | – | – | – | – |
| CCCN1C(N)=NC(N)=NC12CCN(S(=O)(=O)CCC)CC2 | > 100 | > 100 | > 100 | > 100 | > 100 | inactive | inactive | inactive | inactive | inactive | inactive | inactive | inactive | inactive | > 100 | inactive | inactive | inactive | inactive | Non-Toxic |
| NC1=NC2(CCN(C(=O)c3ccc4ccccc4c3)CC2)N(c2cccc(Cl)c2)C(N)=N1 | 4 | 28 | ≥ 4 | > 100 | ≥ 100 | inactive | inactive | inactive | inactive | inactive | inactive | inactive | inactive | inactive | > 100 | inactive | inactive | inactive | inactive | Non-Toxic |
| COc1cccc(N2C(N)=NC(N)=NC23CCN(C(=O)c2ccc(C(F)(F)F)cc2C)CC3)c1 | > 100 | > 100 | > 100 | > 100 | > 100 | inactive | inactive | inactive | inactive | inactive | inactive | inactive | inactive | inactive | > 100 | inactive | inactive | inactive | inactive | Non-Toxic |
| NC1=NC2(CCNCC2)N(c2cccc(Cl)c2)C(N)=N1 | > 100 | > 100 | > 100 | > 100 | > 100 | inactive | inactive | inactive | inactive | inactive | inactive | inactive | inactive | inactive | > 100 | inactive | inactive | inactive | inactive | Non-Toxic |
| CCCN1C(N)=NC(N)=NC12CCN(C(=O)c1c(C)noc1C)CC2 | > 100 | > 100 | > 100 | > 100 | > 100 | inactive | inactive | inactive | inactive | inactive | inactive | inactive | inactive | inactive | > 100 | inactive | inactive | inactive | inactive | Non-Toxic |
| Cl.NC1=NC2(CCCN(Cc3ccccc3)C2)N(c2ccccc2)C(N)=N1 (stereo unspecified) | > 100 | > 100 | > 100 | > 100 | > 100 | inactive | inactive | inactive | inactive | inactive | inactive | inactive | inactive | inactive | > 100 | inactive | inactive | inactive | inactive | Non-Toxic |
| CCCCC(=O)N1CCC2(CC1)N=C(N)N=C(N)N2c1cccc(OC)c1 | 28 | > 100 | ≥ 100 | > 100 | > 100 | inactive | inactive | inactive | inactive | inactive | inactive | inactive | inactive | inactive | > 100 | inactive | inactive | inactive | inactive | Non-Toxic |
| COc1cccc(N2C(N)=NC(N)=NC23CCN(C(=O)OC(C)(C)C)CC3)c1 | 39 | 87 | ≥ 100 | > 100 | > 100 | inactive | inactive | inactive | inactive | inactive | inactive | inactive | inactive | inactive | > 100 | inactive | inactive | inactive | inactive | Non-Toxic |
| Cl.NC1=NC2(CCCN(Cc3ccccc3)C2)N(c2ccc(Cl)cc2)C(N)=N1 (stereo unspecified) | > 100 | > 100 | 100 | 45 | 100 | inactive | inactive | inactive | inactive | inactive | inactive | inactive | inactive | inactive | > 100 | inactive | inactive | inactive | inactive | Non-Toxic |
| COCCN1C(N)=NC(N)=NC12CCN(S(=O)(=O)c1ccccc1)CC2 | > 100 | > 100 | > 100 | > 100 | > 100 | inactive | inactive | inactive | inactive | inactive | inactive | inactive | inactive | inactive | > 100 | inactive | inactive | inactive | inactive | Non-Toxic |
| CC(=O)N[C@H]1[C@H]([C@H](O)[C@H](O)CO)OC(C(=O)O)=C[C@@H]1N=C(N)N [ZANAMIVIR] | 0.14 | 1.3 | > 100 | > 100 | – | – | – | – | – | – | – | – | – | – | – | – | – | – | – | – |
| CC(N)C12CC3CC(CC(C3)C1)C2 (stereo unspecified) [RIMANTADINE] | > 500 | 28 | ≥ 500 | > 500 | – | – | – | – | – | – | – | – | – | – | – | – | – | – | – | – |
